Source: ChEMBL document CHEMBL2407048, “Novel synthetic acridine derivatives as potent DNA-binding and apoptosis-inducing antitumor agents” (Bioorg Med Chem, 2013)
Activity calls are given as the source filed them. The calls are words filed in the database; no cut-off is given here.

Columns and labels:
[1] = tested on: K562; assay: Cytotoxicity against human K562 cells assessed as growth inhibition after 48 hrs by MTT assay; assay type: functional, cell-based; conditions: K562, 48 h
In short: (§1)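 K562 (RPMI-1640) or HepG-2 (DMEM) cells in 10% FBS with penicillin/streptomycin at 37 °C, 5% CO₂. Seeded at 1.5×10^5 cells/mL and treated 48 h at various concentrations. MTT (5 mg/mL) added for 4 h, formazan dissolved in DMSO, absorbance read at 490 nm. IC50 reported.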

[2] = tested on: DNA; assay: Binding affinity to calf thymus DNA by fluorescence spectroscopic analysis; assay type: nucleic-acid assay; conditions: Bos taurus
In short: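 Compound at 50 μM final in Tris–HCl buffer pH 7.0 (10 mM Tris, 10 mM NaCl), titrated with ct DNA at 0 to 6 μM final. Emission excited at 420 nm with a xenon arc lamp. Quenching constant Kq derived from a Stern–Volmer plot, F0/F = 1 + Kq[Q].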

[3] = tested on: HepG2; assay: Cytotoxicity against human HepG2 cells assessed as growth inhibition after 48 hrs by MTT assay; assay type: functional, cell-based; conditions: HepG2, 48 h; in short: as §1
[4] = target: T1, DNA topoisomerase 1 (Homo sapiens) (UniProt P11387); assay: Inhibition of human recombinant DNA topoisomerase-1 assessed as relaxation of pBR322 DNA at 25 uM after 30 mins by agarose gel electrophoresis
T1 sequence (whole entry): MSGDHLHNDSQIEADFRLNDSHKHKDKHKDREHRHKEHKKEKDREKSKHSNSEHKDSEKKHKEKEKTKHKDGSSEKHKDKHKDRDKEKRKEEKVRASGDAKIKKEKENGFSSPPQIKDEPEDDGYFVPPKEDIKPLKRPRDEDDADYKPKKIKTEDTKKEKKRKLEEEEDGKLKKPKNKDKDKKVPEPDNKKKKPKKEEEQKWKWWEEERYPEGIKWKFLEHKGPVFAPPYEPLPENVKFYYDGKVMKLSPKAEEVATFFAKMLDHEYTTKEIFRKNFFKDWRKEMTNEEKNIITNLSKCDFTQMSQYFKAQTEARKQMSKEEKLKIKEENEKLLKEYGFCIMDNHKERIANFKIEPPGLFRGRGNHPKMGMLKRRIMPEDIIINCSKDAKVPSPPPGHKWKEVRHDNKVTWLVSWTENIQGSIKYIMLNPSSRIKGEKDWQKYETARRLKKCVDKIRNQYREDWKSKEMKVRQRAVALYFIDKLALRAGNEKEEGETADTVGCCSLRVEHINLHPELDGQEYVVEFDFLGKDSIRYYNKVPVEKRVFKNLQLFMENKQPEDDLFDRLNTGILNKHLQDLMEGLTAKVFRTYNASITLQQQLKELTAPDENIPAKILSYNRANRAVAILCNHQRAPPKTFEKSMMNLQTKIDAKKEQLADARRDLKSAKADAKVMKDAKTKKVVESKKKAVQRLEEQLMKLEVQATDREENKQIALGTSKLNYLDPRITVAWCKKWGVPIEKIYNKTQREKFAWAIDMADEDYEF

[5] = tested on: K562; assay: Induction of apoptosis in human K562 cells assessed as early apoptotic cells at 0.5 uM after 48 hrs by annexin V-FITC/propidium iodide staining-based flow cytometric analysis (reference value: 2.1%); assay type: functional
[6] = tested on: K562; assay: Induction of apoptosis in human K562 cells assessed as decrease in BCL-XL level at 2.5 uM after 48 hrs by Western blot analysis; assay type: functional, cell-based
In short: (§2)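 K562 cells in 6 cm dishes treated 48 h at several concentrations, then lysed on ice 0.5 h and spun at 20,000g. Protein measured by BCA, run on 15% SDS-PAGE and transferred to PVDF. Membrane blocked in 5% BSA/TBS with Na₃VO₄ and NaF, primary antibody 2 h at room temperature, chemiluminescent detection of cleaved caspase-3/7/9, BAX and BCL-XL.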

[7] = tested on: DNA; assay: Effect on calf thymus DNA conformation at 40 to 80 uM by CD spectra analysis; assay type: nucleic-acid assay; conditions: Bos taurus
In short: (§3)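 CD spectra of ct DNA (40 μM) with compound at 0, 40 or 80 μM, in 10 mM Tris/10 mM NaCl pH 7.0, at room temperature in a 0.1 cm quartz cell. Each spectrum is the average of three scans with the buffer scan subtracted.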

[8] = tested on: K562; assay: Induction of apoptosis in human K562 cells assessed as early apoptotic cells at 2.5 uM after 48 hrs by annexin V-FITC/propidium iodide staining-based flow cytometric analysis (reference value: 2.1%); assay type: functional
[9] = tested on: K562; assay: Induction of apoptosis in human K562 cells assessed as late apoptotic cells at 0.5 uM after 48 hrs by annexin V-FITC/propidium iodide staining-based flow cytometric analysis (reference value: 1.22%); assay type: functional
[10] = tested on: K562; assay: Induction of apoptosis in human K562 cells assessed as activation of caspase-9 after 48 hrs by Western blot analysis; assay type: functional, cell-based; in short: as §2
[11] = tested on: K562; assay: Induction of apoptosis in human K562 cells assessed as caspase-3 cleavage at 2.5 uM after 48 hrs by Western blot analysis; assay type: functional, cell-based; in short: as §2
[12] = tested on: K562; assay: Induction of apoptosis in human K562 cells assessed as late apoptotic cells at 2.5 uM after 48 hrs by annexin V-FITC/propidium iodide staining-based flow cytometric analysis (reference value: 1.22%); assay type: functional
[13] = tested on: DNA; assay: Binding affinity to calf thymus DNA at 40 to 80 uM by CD spectra analysis; assay type: nucleic-acid assay; conditions: Bos taurus; in short: as §3
[14] = tested on: K562; assay: Induction of apoptosis in human K562 cells assessed as late apoptotic cells at 1 uM after 48 hrs by annexin V-FITC/propidium iodide staining-based flow cytometric analysis (reference value: 1.22%); assay type: functional
[15] = tested on: DNA; assay: Binding affinity to calf thymus DNA after 5 mins by UV-vis absorption spectroscopic analysis; assay type: nucleic-acid assay; conditions: Bos taurus
In short: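 ct DNA (purity A260:A280 1.86; concentration per mole phosphate from ε260 6600 M⁻¹ cm⁻¹) titrated into 50 μM compound in 10 mM Tris, 10 mM NaCl, pH 7.0. DNA 0–10 μM. Incubated 5 min, UV-vis absorption recorded in a 1.0 cm quartz cell. Kb taken as the slope-to-intercept ratio of [DNA]/(εa−εf) plotted against [DNA].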

[16] = tested on: K562; assay: Induction of apoptosis in human K562 cells assessed as caspase-7 cleavage at 2.5 uM after 48 hrs by Western blot analysis; assay type: functional, cell-based; in short: as §2
[17] = tested on: K562; assay: Induction of apoptosis in human K562 cells after 48 hrs by annexin V-FITC/propidium iodide staining-based flow cytometric analysis; assay type: functional, cell-based
[18] = tested on: K562; assay: Induction of apoptosis in human K562 cells assessed as early apoptotic cells at 1 uM after 48 hrs by annexin V-FITC/propidium iodide staining-based flow cytometric analysis (reference value: 2.1%); assay type: functional
[19] = tested on: K562; assay: Induction of apoptosis in human K562 cells assessed as increase in Bax level at 2.5 uM after 48 hrs by Western blot analysis; assay type: functional, cell-based; in short: as §2

Compound	IC50 [1] [µM]	Kq [2]	IC50 [3] [µM]	also measured
COc1ccc2nc3cc(Cl)ccc3c(NCCCc3ccccc3)c2c1	2.2	1.05 ×10⁵ /M	3.26	
COc1cc2c(c(OC)c1OC)-c1ccc(OC)c(=O)cc1[C@@H](NC(C)=O)CC2 [COLCHICINE]			1.8	
COc1ccc2nc3cc(Cl)ccc3c(NCc3ccccc3)c2c1	0.65	1.97 ×10⁵ /M	1.4	
c1ccc(CNc2c3ccccc3nc3ccccc23)cc1	5.24	3.71 ×10⁴ /M	6.07	inhibition [4]: Active
COc1ccc2nc3ccccc3c(NCc3ccccc3)c2c1	0.54	3.5 ×10⁵ /M	0.89	Activity [5]: 7.23%; Activity [6]: Active; Activity [7]: inactive; Activity [8]: 40.44%; Activity [9]: 2%; Activity [10]: Dose-dependent effect; Activity [11]: Active; Activity [12]: 32.71%; Activity [13]: Active; Activity [14]: 18.42%; Kb [15]: 1.42 ×10⁵ /M; Activity [16]: Active; Activity [17]: Dose-dependent effect; Activity [18]: 37.09%; inhibition [4]: Active; Activity [19]: Active
O=C(Nc1c2ccccc2nc2ccccc12)c1ccccc1	> 50	< 1 ×10⁴ /M	> 50	
Clc1ccc2c(NCc3ccccc3)c3ccccc3nc2c1	9.24	1.33 ×10⁴ /M	11.6	
COc1cc(C)c2nc3cc(Cl)ccc3c(NCc3ccccc3)c2c1	3.09	1.11 ×10⁵ /M	6.05	
Cc1cccc2c(NCc3ccccc3)c3ccccc3nc12	4.86	6.22 ×10⁴ /M	3.64	inhibition [4]: Active
COc1ccc2nc3cc(Cl)ccc3c(NCCc3ccccc3)c2c1	0.65	1.19 ×10⁵ /M	2.19	
Cc1ccc(NC(=O)c2ccc(CN3CCN(C)CC3)cc2)cc1Nc1nccc(-c2cccnc2)n1 [IMATINIB]	0.47			
c1ccc(COc2c3ccccc3nc3ccccc23)cc1	> 50	< 1 ×10⁴ /M	> 50	
